Screening data: PubChem BioAssay, Broad Institute
Ecoli rRNA inh = inhibitors of bacterial rRNA selective over humanized ribosomes. AID 720706. E. coli WT GFP vs humanized-ribosome RFP mutants, fluorescence, 24 h; stronger effect = lower value; DMSO median 0, no signal -100. 350,000 tested, 1.6% active. GFP signal change (wild-type ribosome), % (no concentration beside the values);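 active means significant combined selectivity score with lowered wild-type GFP, culture density cut under 30%, mutant RFP and density less affected; inactive means any of these conditions unmet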
Cneo AK release = Cryptococcus neoformans lysis via adenylate kinase release; lysis activity, % at 15 µM; C. neoformans lysis, adenylate kinase release luminescence, 4 h; normalised: neutral wells 0, clomiphene wells 100; AID 651654; 360,000 tested, 0.2% active;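 active means mean lysis activity across replicates of at least 80%, whatever share of replicates individually reach that level; inactive means mean lysis activity below 80%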
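Material – log-phase Cryptococcus neoformans yeast cells · Input – 5 × 10^6 yeast cells/mL · Medium – fresh YPD growth medium · Doses – single compound concentration per well · Timing – static 4 h at 37 °C with compound, 1 h detection · Detection – adenylate kinase release luminescence · Read-out – signal increase indicating cell lysis · Control set – Clomiphene as positive lysis control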
HIV Env fusion = HIV envelope-mediated fusion inhibition; HeLa-JRFL Env/CEM21 cell fusion, luciferase; inhibition, % at 12.3 µM; 360,000 tested, 1.1% active; AID 651610;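 active means mean replicate inhibition score of at least 50 and every replicate individually at or above 50; inconclusive means only one of the two criteria met; inactive means mean below 50 and not all replicates reaching 50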;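 further: 0% = plate neutral controls and 100% = maraviroc near 300 nM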
FGF22 binding = FGF22 (human) thermal shift binding; activity (Tm shift, normalised), % at 9.99 µM; AID 651658; recombinant FGF22 thermal shift, SYPRO orange fluorescence; percent of sucrose octasulfate shift, DMSO zero; Q9HCT0; 340,000 tested, 1.5% active;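 active means mean Tm shift, scaled 0 neutral to 100 positive control, at about 1.3% or above, every replicate too, limit read from the data; inconclusive means no clear call, values can overlap the other calls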
PGC1a acetyl inh = PGC1a acetylation modulation, inhibitor mode. inhibition, % at 15.6 µM. U2OS PGC1a acetylation, AlphaScreen anti-acetyl-lysine; with virally co-expressed GCN5 acetyltransferase. 350,000 tested, 0.17% active;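 active means every replicate shows inhibition of at least 40%; inconclusive means mean inhibition at least 40% but some replicate below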;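 further: 0% = neutral control wells and 100% = positive control wells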
ERAP1 inh = blocks human ERAP1 aminopeptidase activity. 340,000 tested, 0.15% active. Q9NZ08. AID 652197. inhibition, % at 10.7 µM. recombinant ERAP1, Leu-AMC fluorescence, 60 min;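 active means mean replicate inhibition of at least 30%, or all replicates individually reaching that 30% level; inactive means mean below 30% and not every replicate reaching it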;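 further: 0% = neutral control wells and 100% = L-leucinethiol positive control wells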
Target sequence (Q9NZ08 whole entry, looked up): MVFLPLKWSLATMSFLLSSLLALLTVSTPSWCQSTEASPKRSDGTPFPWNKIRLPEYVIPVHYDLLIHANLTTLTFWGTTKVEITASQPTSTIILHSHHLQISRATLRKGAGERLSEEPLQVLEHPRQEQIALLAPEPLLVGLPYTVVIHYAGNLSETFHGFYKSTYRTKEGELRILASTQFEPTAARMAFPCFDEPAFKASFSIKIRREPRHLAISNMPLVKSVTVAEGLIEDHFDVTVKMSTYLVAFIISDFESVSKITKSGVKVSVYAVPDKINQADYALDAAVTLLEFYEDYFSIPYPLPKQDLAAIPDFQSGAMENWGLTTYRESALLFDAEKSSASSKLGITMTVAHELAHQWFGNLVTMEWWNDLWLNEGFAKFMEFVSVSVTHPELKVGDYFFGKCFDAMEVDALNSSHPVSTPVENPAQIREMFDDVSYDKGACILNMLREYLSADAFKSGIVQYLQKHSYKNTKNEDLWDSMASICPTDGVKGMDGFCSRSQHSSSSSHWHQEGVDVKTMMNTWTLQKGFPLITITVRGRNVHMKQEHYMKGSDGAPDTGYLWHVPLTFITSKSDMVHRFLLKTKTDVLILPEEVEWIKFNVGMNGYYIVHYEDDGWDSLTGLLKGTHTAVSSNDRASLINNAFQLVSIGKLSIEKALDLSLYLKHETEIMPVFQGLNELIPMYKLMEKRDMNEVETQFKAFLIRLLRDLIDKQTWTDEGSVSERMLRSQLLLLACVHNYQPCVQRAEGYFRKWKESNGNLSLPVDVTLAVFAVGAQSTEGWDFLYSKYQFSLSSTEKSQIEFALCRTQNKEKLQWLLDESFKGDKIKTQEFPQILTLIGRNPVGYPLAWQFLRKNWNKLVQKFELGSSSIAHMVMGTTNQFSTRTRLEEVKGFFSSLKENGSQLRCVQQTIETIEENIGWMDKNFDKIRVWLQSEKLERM
* = called active by the depositor; [ ] = dose if it differs, or a comment. Rows were chosen to be rich in hits. Some 3.5% of all compounds tested hit in one or more screens of this group.

CC(C)OC(=O)CSc1nc(Cc2cccs2)nc2ccccc12 was read as Ecoli rRNA inh -12.7, HIV Env fusion 14.8, FGF22 binding 44.2* and ERAP1 inh -2.1.
`Cc1cc(C(=O)CN2C(=O)c3ccccc3S2(=O)=O)c(C)n1CC1CCCO1` (stereo not given) gave Cneo AK release -4.6, HIV Env fusion 115.4* and PGC1a acetyl inh 5.0.
`O=C(CSC1=NS(=O)(=O)c2cc(F)ccc2N1)Nc1ccc(F)cc1` gave Ecoli rRNA inh 1.1, Cneo AK release 0.4, HIV Env fusion -10.1, FGF22 binding 1.7*, PGC1a acetyl inh 7.1 and ERAP1 inh -3.1.
CCCN1C(=O)C(O)(C2CC(=O)CC(C)(C)O2)c2ccccc21 (stereo not given) was read as Cneo AK release 126.1* and PGC1a acetyl inh 6.2.
COc1ccc(C(=O)NC(=S)Nc2ccc(CN3CCCCC3)cc2)cc1Cl was read as Ecoli rRNA inh -20.3*, HIV Env fusion 1.8, FGF22 binding 0.7 and ERAP1 inh -5.7.
`O=C(Nc1ccc(N2CCOCC2)c(S(=O)(=O)Nc2ccccc2Cl)c1)c1ccccc1` gave Ecoli rRNA inh -15.9, Cneo AK release -0.6, HIV Env fusion 3.4, FGF22 binding -0.2 and ERAP1 inh -3.2.
Screening O=C(Nc1ccccc1)SC1CCCCC1 returned Ecoli rRNA inh 8.6, Cneo AK release -5.5, HIV Env fusion -26.9, FGF22 binding 43.1*, PGC1a acetyl inh -1.1 and ERAP1 inh 2.1.
For Cc1c(Cl)cccc1NC(=S)N1CCC(N(C)CC2CCCO2)CC1 (stereo not given) the results were Ecoli rRNA inh 4.6, Cneo AK release 1.9, HIV Env fusion 1.9, FGF22 binding -0.1 and PGC1a acetyl inh -10.4.
`CCN1C(=O)[C@H]2[C@@H](c3ccc(C)cc3)N3C(=O)N(c4cccc(Cl)c4)C(=O)[C@@]3(CC)[C@H]2C1=O` gave Ecoli rRNA inh 13.8, Cneo AK release 2.5, HIV Env fusion 95.9*, FGF22 binding 0.0, PGC1a acetyl inh 8.2 and ERAP1 inh 3.1.
For COc1ccc(C2C3=C(CC(C)(C)CC3=O)Oc3ncn(Cc4ccccc4)c(=N)c32)cc1 (stereo not given) the results were Cneo AK release 0.9, HIV Env fusion 60.9* and PGC1a acetyl inh -15.4.
Screening O=C1C=CCC(/C=C/c2ccccc2)O1 (stereo not given) returned Ecoli rRNA inh 5.2, FGF22 binding 43.7* and ERAP1 inh 6.0.
`Cc1cccc(NC(=O)C(=O)N/N=C/c2ccncc2)c1` gave HIV Env fusion -87.2, FGF22 binding 43.5* and ERAP1 inh 0.8.
Screening CCOC(=O)Cn1c(=O)oc2cc(S(=O)(=O)N(C)c3ccc(OC)cc3)ccc21 returned Ecoli rRNA inh -7.8, Cneo AK release -3.9, HIV Env fusion -5.4, FGF22 binding 0.0 and PGC1a acetyl inh -1.5.
`CC1CCc2c(C(=O)NCc3cccnc3)csc2C1` (stereo not given) gave Ecoli rRNA inh -14.4, Cneo AK release 0.8, HIV Env fusion -1.0, FGF22 binding 43.2*, PGC1a acetyl inh 4.4 and ERAP1 inh 0.4.
`Cc1ccc(C(=O)N2CCN(C(=O)c3ccc(C)cc3)C2)cc1` gave Ecoli rRNA inh 1.8, Cneo AK release 0.3, HIV Env fusion 8.1, FGF22 binding 43.1*, PGC1a acetyl inh -0.6 and ERAP1 inh 4.4.
For O=C(Cc1n[nH]c(=O)c2ccccc12)OCC(=O)N(Cc1ccccc1)Cc1ccccc1 the results were Ecoli rRNA inh -23.8*, Cneo AK release 0.5, HIV Env fusion 22.1, FGF22 binding 0.1, PGC1a acetyl inh -1.0 and ERAP1 inh 0.6.
Cc1ccc(NC(=O)CN(C)Cc2nc3c(Br)cc(Br)cc3c(=O)[nH]2)cc1 was read as Ecoli rRNA inh -7.2, Cneo AK release -1.7, HIV Env fusion 19.9, FGF22 binding -0.2, PGC1a acetyl inh 9.3 and ERAP1 inh 2.6.
Screening COc1ccc(/C=C/C(=O)NC(=S)NCC2CCCO2)cc1 (stereo not given) returned Ecoli rRNA inh 6.0, HIV Env fusion -3.4, FGF22 binding 43.7* and ERAP1 inh -1.3.
O=C(CN1CCN(c2nc(-c3ccccc3)cs2)CC1)NNC(=O)c1ccc(Br)cc1 was read as Cneo AK release -0.4, HIV Env fusion -33.7 and PGC1a acetyl inh -11.8.
Screening O=C(O)[C@H]1[C@H](CO)[C@H]2Cn3c(ccc(-c4ccc(F)cc4)c3=O)[C@H]2N1CCc1ccccc1 returned Ecoli rRNA inh 1.1.
`O=C(NCc1cccnc1)c1cc(C(=O)C2CC2)c[nH]1` gave Ecoli rRNA inh 3.8, HIV Env fusion 1.4, FGF22 binding -0.1, PGC1a acetyl inh -33.5 and ERAP1 inh -3.1.
Screening C=CCNC(=O)CC1C(=O)NCCN1Cc1ccc(-c2ccccc2)cc1 (stereo not given) returned Ecoli rRNA inh -2.5, HIV Env fusion 10.6, FGF22 binding 43.3* and ERAP1 inh -4.0.
For COc1ccc(C(=O)NC(=S)Nc2ccc(CN3CCOCC3)cc2)cc1Cl the results were Ecoli rRNA inh -6.9, Cneo AK release 11.6, HIV Env fusion -4.5, FGF22 binding 0.2, PGC1a acetyl inh 7.0 and ERAP1 inh 1.1.
COc1ccc(NC(=O)c2ccc(-c3csc(C)n3)cc2)cc1 was read as Ecoli rRNA inh 11.5, Cneo AK release 0.7, HIV Env fusion 8.6, FGF22 binding -0.3, PGC1a acetyl inh 5.1 and ERAP1 inh 0.8.
For COc1ccc(CCNC(=O)c2ccc([N+](=O)[O-])cc2)cc1 the results were Ecoli rRNA inh 5.4, HIV Env fusion 13.6, FGF22 binding -0.2 and ERAP1 inh 1.8.
CC(=O)N1CCN(CC(=O)Nc2ccc(Cl)c(S(=O)(=O)N(C)C)c2)CC1 was read as Ecoli rRNA inh 13.8, HIV Env fusion -20.4, FGF22 binding 0.1 and ERAP1 inh -0.8.
`O=C(N/N=C/c1ccncc1)c1ccc(OCc2ccccc2)cc1` gave Ecoli rRNA inh -3.2, HIV Env fusion -2.8 and FGF22 binding 0.0.
`Oc1cccc2ccc(/C=C/c3cccs3)nc12` gave Cneo AK release -2.2, HIV Env fusion -181.1 and PGC1a acetyl inh 8.0.
COc1cc(CN2CCC(C(=O)N3CCN(c4ccccc4F)CC3)CC2)cc(OC)c1OC was read as Cneo AK release 2.3, HIV Env fusion -267.5 and PGC1a acetyl inh -0.3.
`Cc1ccc(S(=O)(=O)NC(=O)NC(C)(C)C)cc1` gave Cneo AK release -4.1, HIV Env fusion -60.4 and PGC1a acetyl inh 1.4.
For Cc1[nH]nc2ncc(C(=O)c3ccccc3O)cc12 the results were Cneo AK release -0.6, HIV Env fusion 64.3* and PGC1a acetyl inh 44.5*.
